Results taken from ChEMBL document CHEMBL1147099, “In vitro and in vivo antibacterial activities of heteroaryl isothiazolones against resistant gram-positive pathogens” (Antimicrob Agents Chemother, 2007).
In brackets after ≈: the same amount, converted by molar mass.

Experiments:
Format in all cases: functional
Staphylococcus aureus [1] = assay: Effect on cellular viability of methicillin-sensitive Staphylococcus aureus ATCC 29213 by measuring the time required for recovery at 10 times MIC after 1 hr
How it was run: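 S. aureus in log phase, approximately 2–4 × 10^7 CFU/ml in CAMHB, was exposed to 10× MIC for 1 h at 35 to 37°C with shaking, then diluted 1:1,000 into prewarmed CAMHB. Viable counts were taken hourly for 4 to 8 h. PAE = T − C, the time to a 1-log10 rise, treated versus untreated. Mean of two independent experiments.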

Haemophilus influenzae = assay: Antibacterial activity against Haemophilus influenzae after 24 hrs by broth microdilution method
How it was run: (§1)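 CLSI broth microdilution in cation-adjusted Mueller-Hinton II broth, final inoculum about 5 × 10^5 CFU/ml for most strains; streptococci supplemented with 2–5% lysed horse blood, H. influenzae in Haemophilus test medium. Aerobic incubation at 35–37°C for 24 h; MIC = lowest concentration with no visible growth.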

Moraxella catarrhalis = assay: Antibacterial activity against Moraxella catarrhalis after 24 hrs by broth microdilution method; how it was run: as §1
Klebsiella pneumoniae = assay: Antibacterial activity against Klebsiella pneumoniae
How it was run: (§2)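 Aerobic isolates run by CLSI broth microdilution in cation-adjusted Mueller-Hinton II broth (streptococci plus 2–5% lysed horse blood), about 5 × 10^5 CFU/ml final; 24 h at 35–37°C aerobically; MIC read as lowest concentration without visible growth.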

Escherichia coli = assay: Antibacterial activity against Escherichia coli after 24 hrs by broth microdilution method; how it was run: as §1
Enterobacter sp. = assay: Antibacterial activity against Enterobacter sp.; how it was run: as §2
Acinetobacter baumannii = assay: Antibacterial activity against Acinetobacter baumannii after 24 hrs by broth microdilution method; how it was run: as §1
Pseudomonas aeruginosa = assay: Antibacterial activity against Pseudomonas aeruginosa after 24 hrs by broth microdilution method; how it was run: as §1
[2] = test system: Mycoplasmoides pneumoniae; assay: Antibacterial activity against Mycoplasma pneumoniae after 24 hrs by broth microdilution method
Neisseria meningitidis = assay: Antibacterial activity against Neisseria meningitidis after 24 hrs by broth microdilution method; how it was run: as §1
Streptococcus viridans = assay: Antibacterial activity against Streptococcus viridans after 24 hrs by broth microdilution method; how it was run: as §1
Neisseria gonorrhoeae = assay: Antibacterial activity against Neisseria gonorrhoeae after 24 hrs by broth microdilution method; how it was run: as §1
Enterococcus faecalis = assay: Antibacterial activity against Enterococcus faecalis; how it was run: as §2
Enterococcus faecium = assay: Antibacterial activity against Enterococcus faecium; how it was run: as §2
Streptococcus pyogenes = assay: Antibacterial activity against Streptococcus pyogenes; how it was run: as §2
Legionella pneumophila = assay: Antibacterial activity against Legionella pneumophila after 24 hrs by broth microdilution method
Staphylococcus aureus [3] = assay: Antibacterial activity against methicillin-susceptible Staphylococcus aureus after 24 hrs by broth microdilution method
How it was run: (§3)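 Broth microdilution per CLSI in cation-adjusted Mueller-Hinton II broth, final inoculum approximately 5 × 10^5 CFU/ml. Plates were incubated aerobically at 35 to 37°C for 24 h. MIC was the lowest concentration giving no visible growth. Reserpine, where used, was at a final concentration of 20 μg/ml.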

Staphylococcus aureus [4] = assay: Antibacterial activity against methicillin-resistant Staphylococcus aureus after 24 hrs by broth microdilution method; how it was run: as §3
Streptococcus pneumoniae = assay: Antibacterial activity against Streptococcus pneumoniae by agar dilution method

## CCN1CC(C(=O)O)C(=O)c2cc(F)c(N3CCNCC3)cc21 (centres undefined)
Staphylococcus aureus [1]
  Post anitbiotic effect: 1.6 h

## CC1(C)S[C@@H]2[C@H](NC(=O)[C@H](N)c3ccccc3)C(=O)N2[C@H]1C(=O)O [AMPICILLIN]
Haemophilus influenzae
  MIC50: > 16 µg/mL
  MIC90: > 16 µg/mL
Moraxella catarrhalis
  MIC50: 4 µg/mL (≈ 11.4 µM)
  MIC90: 8 µg/mL (≈ 22.9 µM)
Klebsiella pneumoniae
  MIC50: > 32 µg/mL
  MIC90: > 32 µg/mL
Escherichia coli
  MIC50: 4 µg/mL (≈ 11.4 µM)
  MIC90: > 32 µg/mL
Enterobacter sp.
  MIC50: > 32 µg/mL
  MIC90: > 32 µg/mL
Acinetobacter baumannii
  MIC50: 16 µg/mL (≈ 45.8 µM)
  MIC90: > 32 µg/mL
Pseudomonas aeruginosa
  MIC50: > 32 µg/mL
  MIC90: > 32 µg/mL

## CC[C@H]1OC(=O)[C@H](C)[C@@H](O[C@H]2C[C@@](C)(OC)[C@@H](O)[C@H](C)O2)[C@H](C)[C@@H](O[C@@H]2O[C@H](C)C[C@H](N(C)C)[C@H]2O)[C@](C)(O)C[C@@H](C)CN(C)[C@H](C)[C@@H](O)[C@]1(C)O [AZITHROMYCIN]
[2]
  MIC: ≤ 0.004 µg/mL
Neisseria meningitidis
  MIC50: 0.5 µg/mL (≈ 0.668 µM)
  MIC90: 1 µg/mL (≈ 1.34 µM)
Streptococcus viridans
  MIC50: 1 µg/mL (≈ 1.34 µM)
  MIC90: 4 µg/mL (≈ 5.34 µM)
Neisseria gonorrhoeae
  MIC50: 0.06 µg/mL (≈ 0.0801 µM)
  MIC90: 0.12 µg/mL (≈ 0.16 µM)
Haemophilus influenzae
  MIC50: 0.5 µg/mL (≈ 0.668 µM)
  MIC90: 2 µg/mL (≈ 2.67 µM)
Enterococcus faecalis
  MIC50: 4 µg/mL (≈ 5.34 µM)
  MIC90: > 16 µg/mL
Enterococcus faecium
  MIC50: > 16 µg/mL
  MIC90: > 16 µg/mL
Streptococcus pyogenes
  MIC50: 0.12 µg/mL (≈ 0.16 µM)
  MIC90: > 8 µg/mL
Moraxella catarrhalis
  MIC50: 0.015 µg/mL (≈ 0.02 µM)
  MIC90: 0.03 µg/mL (≈ 0.0401 µM)
Legionella pneumophila
  MIC: 0.12 µg/mL (≈ 0.16 µM)
Staphylococcus aureus [3]
  MIC50: 1 µg/mL (≈ 1.34 µM)
  MIC90: > 8 µg/mL
Staphylococcus aureus [4]
  MIC50: > 8 µg/mL
Streptococcus pneumoniae
  MIC50: 4 µg/mL (≈ 5.34 µM)
  MIC90: > 8 µg/mL

## CO/N=C(\C(=O)N[C@@H]1C(=O)N2C(C(=O)[O-])=C(C[N+]3(C)CCCC3)CS[C@H]12)c1csc(N)n1 [CEFEPIME]
Klebsiella pneumoniae
  MIC50: 0.5 µg/mL (≈ 1.04 µM)
  MIC90: 32 µg/mL (≈ 66.6 µM)
Enterobacter sp.
  MIC50: 0.06 µg/mL (≈ 0.125 µM)
  MIC90: 4 µg/mL (≈ 8.32 µM)
Acinetobacter baumannii
  MIC50: 2 µg/mL (≈ 4.16 µM)
  MIC90: 32 µg/mL (≈ 66.6 µM)
